In one assay the test system is MDCK. Description: Cytotoxicity in MDCK cells using MTS assay. The assay is classed as functional, cell-based. The note with it: Canis lupus familiaris.
In a further assay the test system is Influenza A virus. Description: Inhibitory activity against influenza A3/Beijing/30/95 ([…]) virus in MDCK cells. It is filed as functional, organism-based. The method, boiled down: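 MDCK cells in 96-well plates were infected with influenza ([…]) virus at 50 PFU/well and treated with serially diluted compound. IC50 was calculated from the dilution series and reported in µM as the mean of at least three independent experiments run on different days.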

The source of these data is ChEMBL document CHEMBL1148549, “A novel class of potent influenza virus inhibitors: polysubstituted acylthiourea and its fused heterocycle derivatives” (Bioorg Med Chem Lett, 2006).

Regarding `CCOc1cc(OCC)nc(NC(=S)NC(=O)c2ccc(Cl)nc2)n1`, the Activity entry in the assay with MDCK was “Not toxic”. The IC50 in the assay with Influenza A virus is more than 20000 nM.

Turning to `CC(C)(C)NC(=O)NC(=S)NC(=O)c1ccc(-c2ccc([N+](=O)[O-])cc2)o1`, in the assay on MDCK, the Activity result is “Not toxic”. In addition, in the assay on Influenza A virus, the midpoint of inhibition, the IC50, lay at 1300 nM.

On to `Cc1cc(C)nc(NC(=O)NC(=O)c2c(F)cccc2F)n1`, for which, in the assay on MDCK, the Activity entry was “Not toxic”. The compound also came in with an IC50 in the assay with Influenza A virus of more than 20000 nM.

As to `CC(C)(C)NC(=O)NC(=S)NC(=O)[C@@H]1[C@@H](C=C(Cl)Cl)C1(C)C`, in the assay with MDCK, the Activity entry is “Not toxic”. In the assay on Influenza A virus, this compound showed a concentration for half-maximal inhibition (IC50) of 260 nM.

On to `CCOc1cc(Cl)nc(NC(=S)NC(=O)c2cccnc2Cl)n1`, for which the Activity entry with MDCK was “Not toxic”. In the assay on Influenza A virus, this compound returned an IC50 of more than 20000 nM.

Take `COc1cc(OC)nc(NC(=S)NC(=O)c2ccc(-c3ccccc3Cl)o2)n1`: the Activity entry in the assay with MDCK is “Not toxic”. Moreover, half-maximal inhibition with Influenza A virus (IC50) required 1770 nM.

`CC(C)(C)NC(=O)NC(=O)NC(=O)c1c(F)cccc1F`: the Activity result with MDCK is “Not toxic”. In the assay on Influenza A virus, the IC50 was 14100 nM.

For `COc1cc(Cl)nc2n/c(=N/C(=O)c3ccc(Cl)nc3)sn12`, the Activity result with MDCK was “Not toxic”. Further, 9320 nM corresponded to half-maximal inhibition in the assay with Influenza A virus (IC50).

In the case of `COc1cc(OC)nc(NC(=O)NC(=O)c2c(F)cccc2F)n1`, in the assay with MDCK, the Activity entry is “Not toxic”. This compound also had a half-maximal inhibitory concentration (IC50) with Influenza A virus of more than 20000 nM.

For the compound `Cc1cc(Cl)nc(NC(=O)NC(=O)c2c(F)cccc2F)n1`, in the assay with MDCK, the Activity entry is “Not toxic”. The compound further yielded an IC50 in the assay on Influenza A virus of more than 20000 nM.

As to `COc1cc(Cl)nc(NC(=S)NC(=O)c2ccc(Cl)nc2)n1`, the Activity entry in the assay with MDCK is “Not toxic”. In addition, the IC50 in the assay on Influenza A virus was more than 20000 nM.

As to `COc1cc(Cl)nc(NC(=S)NC(=O)c2cccnc2Cl)n1`, in the assay with MDCK, the Activity result was “Not toxic”. In the assay on Influenza A virus, this compound displayed an IC50 of 2590 nM.

`COc1cc(C)nc(NC(=S)NC(=O)c2ccc(-c3ccccc3Cl)o2)n1`: the Activity entry with MDCK was “Not toxic”. Also, the 50% inhibitory concentration (IC50) with Influenza A virus is more than 20000 nM.

`COC(=O)NC(=S)NC(=O)NC(C)(C)C`: the Activity result in the assay on MDCK is “Not toxic”. Further, the IC50 with Influenza A virus came out at 1830 nM.

Consider `CC(C)(C)NC(=O)NC(=S)NC(=O)c1ccccc1`, for which the Activity result in the assay on MDCK is “Not toxic”. Further, it took 1790 nM to reach half-maximal inhibition in the assay with Influenza A virus (IC50).

Regarding `CCOc1cc(OCC)nc(NC(=S)NC(=O)c2ccc(-c3ccc([N+](=O)[O-])cc3)o2)n1`, in the assay with MDCK, the Activity result was “Not toxic”. The compound further showed an IC50 in the assay on Influenza A virus of more than 20000 nM.

Consider `CCOc1cc(C)nc(NC(=S)NC(=O)c2ccc(-c3ccc([N+](=O)[O-])cc3)o2)n1`, for which, in the assay on MDCK, the Activity entry is “Not toxic”. In addition, in the assay on Influenza A virus, the midpoint of inhibition, the IC50, lay at 11300 nM.

With `CCOc1cc(C)nc2n/c(=N/C(=O)c3ccc(-c4ccccc4Cl)o3)sn12`, the Activity result in the assay on MDCK is “Not toxic”. The compound further gave an IC50 with Influenza A virus of 350 nM.

For the compound `CC(C)(C)NC(=O)NC(=O)NC(=O)c1ccccc1`, in the assay on MDCK, the Activity result was “Not toxic”. In the assay with Influenza A virus, this compound registered an IC50 of more than 20000 nM.

In the case of `CC(C)(C)NC(=O)NC(=S)NC(=O)c1c(F)cccc1F`, the Activity result with MDCK is “Not toxic”. In the assay on Influenza A virus, this compound showed an IC50 of 1430 nM.

For `CC(C)C(C(=O)NC(=O)NC(=O)NC(C)(C)C)c1ccc(Cl)cc1` (configuration not stated), the Activity result in the assay on MDCK is “Not toxic”. Besides, in the assay with Influenza A virus, the half-maximal inhibitory concentration (IC50) came to 15500 nM.

Take `CCOc1cc(Cl)nc(NC(=S)NC(=O)c2ccc(-c3ccccc3Cl)o2)n1`: in the assay with MDCK, the Activity result was “Not toxic”. The same compound registered an IC50 in the assay with Influenza A virus of more than 20000 nM.

As for `CC(C)[C@H](C(=O)NC(=S)NC(=O)NC(C)(C)C)c1ccc(Cl)cc1`, the Activity result with MDCK was “Not toxic”. Also, in the assay on Influenza A virus, inhibition was half-maximal at 1350 nM (IC50).

On to `COc1cc(OC)n2s/c(=N\C(=O)c3cccnc3Cl)nc2n1`, for which the Activity result in the assay on MDCK is “Not toxic”. This compound had an IC50 in the assay with Influenza A virus of 2410 nM.

Take `COc1cc(C)nc(NC(=S)NC(=O)c2ccc(Cl)nc2)n1`: the Activity result in the assay with MDCK was “Not toxic”. Moreover, in the assay with Influenza A virus, the IC50 is more than 20000 nM.

For the compound `CC(C)(C)NC(=O)NC(=S)NC(=O)[C@H]1[C@@H](/C=C(\Cl)C(F)(F)F)C1(C)C`, the Activity entry in the assay with MDCK was “Not toxic”. In addition, in the assay on Influenza A virus, 510 nM corresponded to half-maximal inhibition (IC50).

Turning to `Cc1cc(=O)nc2nc(NC(=O)c3ccc(-c4ccc([N+](=O)[O-])cc4)o3)sn12`, the Activity result with MDCK is “Not toxic”. The compound further had an IC50 in the assay with Influenza A virus of 670 nM.

As to `COc1cc(Cl)nc(NC(=S)NC(=O)c2ccc(-c3ccccc3Cl)o2)n1`, the Activity result in the assay with MDCK was “Not toxic”. The compound also showed an IC50 with Influenza A virus of 1290 nM.

In the case of `O=C(NC(=S)Nc1nc(Cl)cc(Cl)n1)c1ccc(-c2ccccc2Cl)o1`, the Activity result in the assay with MDCK was “Not toxic”. This compound gave an IC50 in the assay with Influenza A virus of 14500 nM.

Consider `Cc1cc(O)nc(NC(=S)NC(=O)c2ccc(Cl)nc2)n1`, for which, in the assay on MDCK, the Activity entry was “Not toxic”. In the assay on Influenza A virus, this compound returned an IC50 of 8580 nM.

Turning to `COc1cc(OC)nc(NC(=S)NC(=O)c2ccc(-c3ccc([N+](=O)[O-])cc3)o2)n1`, in the assay with MDCK, the Activity entry was “Not toxic”. Besides, in the assay with Influenza A virus, the IC50 was more than 20000 nM.

As for `Cc1cc(O)nc(NC(=S)NC(=O)c2ccc(-c3ccccc3Cl)o2)n1`, the Activity entry in the assay with MDCK is “Not toxic”. In the assay on Influenza A virus, this compound displayed an IC50 of 320 nM.

In the case of `COc1cc(OC)nc(NC(=S)NC(=O)c2cnc(Cl)c(Cl)c2)n1`, the Activity entry in the assay on MDCK is “Not toxic”. For the same compound, in the assay with Influenza A virus, the IC50 was determined as 18500 nM.

For `COc1cc(OC)n2s/c(=N\C(=O)c3cccnc3)nc2n1`, the Activity entry in the assay on MDCK is “Not toxic”. In the assay with Influenza A virus, this compound displayed an IC50 of more than 20000 nM.

With `CCOc1cc(OCC)n2s/c(=N\C(=O)c3ccc(-c4ccc([N+](=O)[O-])cc4)o3)nc2n1`, the Activity entry with MDCK is “Not toxic”. 5250 nM corresponded to half-maximal inhibition in the assay with Influenza A virus (IC50).

As to `COc1cc(C)nc(NC(=S)NC(=O)c2ccc(-c3ccc([N+](=O)[O-])cc3)o2)n1`, the Activity result in the assay on MDCK is “Not toxic”. Also, in the assay on Influenza A virus, half-maximal inhibition (IC50) required 1220 nM.

Regarding `Cc1cc(O)nc(NC(=S)NC(=O)c2ccc(-c3ccc([N+](=O)[O-])cc3)o2)n1`, in the assay with MDCK, the Activity result was “Not toxic”. Besides, the IC50 in the assay with Influenza A virus was determined as 360 nM.

For `Cc1cc(C)nc(NC(=S)NC(=O)c2cccnc2Cl)n1`, the Activity entry in the assay on MDCK is “Not toxic”. For the same compound, in the assay on Influenza A virus, the IC50 came to 7190 nM.

In the case of `COc1cc(OC)nc(NC(=S)NC(=O)c2cccnc2)n1`, the Activity entry in the assay on MDCK was “Not toxic”. In the assay with Influenza A virus, this compound returned a 50% inhibitory concentration (IC50) of more than 20000 nM.

As to `CCOc1cc(C)nc(NC(=S)NC(=O)c2ccc(-c3ccccc3Cl)o2)n1`, the Activity result in the assay with MDCK was “Not toxic”. The IC50 with Influenza A virus was 1650 nM.

`CC(C)(C)NC(=O)NC(=S)NC(=O)COc1ccc(Cl)cc1Cl`: the Activity entry in the assay with MDCK is “Not toxic”. In the assay with Influenza A virus, this compound had an IC50 of 1670 nM.

Consider `COc1cc(Cl)nc(NC(=O)NC(=O)c2c(F)cccc2F)n1`, for which the Activity result in the assay with MDCK is “Not toxic”. In the assay on Influenza A virus, this compound gave an IC50 of 15900 nM.

Turning to `CCOc1cc(OCC)nc(NC(=S)NC(=O)c2cccnc2Cl)n1`, in the assay with MDCK, the Activity result is “Not toxic”. In the assay on Influenza A virus, this compound showed an IC50 of more than 20000 nM.

For `CCOc1cc(OCC)n2s/c(=N\C(=O)c3ccc(Cl)nc3)nc2n1`, in the assay with MDCK, the Activity entry was “Not toxic”. Besides, the IC50 in the assay on Influenza A virus was determined as 90 nM.

`CC(C)(C)NC(=O)NC(=S)NC(=O)c1ccc(-c2ccccc2Cl)o1`: the Activity entry with MDCK was “Not toxic”. In the assay with Influenza A virus, this compound came in with an IC50 of 1420 nM.

`CCOc1cc(OCC)nc(NC(=S)NC(=O)c2ccc(-c3ccccc3Cl)o2)n1`: the Activity result in the assay with MDCK was “Not toxic”. In the assay on Influenza A virus, the IC50 amounted to 80 nM.

What is called IC50 is the midpoint of a concentration-inhibition curve. Lower therefore signals greater potency.
